Here are results for 28 compounds from PMC8966054 (Bioorganic & medicinal chemistry letters, 2022).

A short description of data set [1]: Mouse liver microsome stability / intrinsic clearance. In kind it is in vitro ADME. The note with it: for CLint scaled: mouse, liver microsomes.
The nature of data set [2]: Human liver microsome stability / intrinsic clearance. In kind it is in vitro ADME. As to conditions: for CLint scaled: human, liver microsomes.
The nature of the next data set: In vivo rat cassette PK. As to conditions: iv, 0.25 mg/kg.
A further data set deals with 6-OHDA mouse model. As to conditions: 6-OHDA mouse model ref 13; cited from earlier work.
Data set [3] is described as follows: Human plasma protein binding. In kind it is in vitro ADME. The note with it: fraction unbound.
A further data set can be described thus: Metabolite ID study. It is filed as in vitro ADME.
A further data set addresses T1, hD4R (Homo sapiens, UniProt P21917).
T1 sequence (P21917 1-419): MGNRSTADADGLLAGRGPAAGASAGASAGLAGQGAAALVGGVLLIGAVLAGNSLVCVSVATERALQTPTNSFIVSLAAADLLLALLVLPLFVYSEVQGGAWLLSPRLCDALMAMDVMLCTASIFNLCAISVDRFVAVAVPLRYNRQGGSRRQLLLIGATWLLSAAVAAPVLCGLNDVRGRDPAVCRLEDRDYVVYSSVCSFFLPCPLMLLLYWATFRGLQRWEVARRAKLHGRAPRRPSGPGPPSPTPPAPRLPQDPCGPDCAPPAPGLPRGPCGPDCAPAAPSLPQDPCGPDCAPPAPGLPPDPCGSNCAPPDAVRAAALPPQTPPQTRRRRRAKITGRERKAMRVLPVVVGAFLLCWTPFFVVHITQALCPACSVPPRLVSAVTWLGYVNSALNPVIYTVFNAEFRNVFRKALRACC
The experiment in a line: D4R competitive radioligand binding. Put shortly: (§1)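 Ki from competitive inhibition of radioligand binding in membranes from HEK293 cells stably expressing the human receptor. [3H]N-methylspiperone was used for D2R, D3R and D4R, and [3H]SCH23390 for D1R and D5R.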

The subject of data set [4] is other dopamine receptors (D1-3,5). The data set is described as follows: Binding at other dopamine receptors. Set-up: species or system human. Put shortly:
as §1

A further data set can be described thus: Mouse plasma stability. It is filed as in vitro ADME.

On to `FC(F)(F)c1cccc(COC2CCN(Cc3cc4ccc(Cl)cc4[nH]3)CC2)c1` [Compound 9z], for which the CLint scaled in data set [1] came to 71.5 mL/min/kg; in [2], 26.9 mL/min/kg.
For `COc1ccc(CN2CCC[C@H](OCc3ccc(F)c(F)c3)C2)cc1F` [Compound 8b], in that order: 1260 mL/min/kg and 272 mL/min/kg.
As for `Cn1cnc2cc(CN3CCC(OCc4cccc(C(F)(F)F)c4)CC3)ccc21` [Compound 9p], the CLint scaled is 85.2 mL/min/kg in data set [1] and 63.3 mL/min/kg in [2]. In the data set “In vivo rat cassette PK”, this compound registered a clearance of 107 mL/min/kg.
For the compound `Fc1cc(COC2CCN(Cc3cn4ccccc4n3)CC2)ccc1Cl` [Compound 9d], the CLint scaled in data set [1] is 96.8 mL/min/kg; in [2], 44.1 mL/min/kg. Besides, in the data set “In vivo rat cassette PK”, the clearance is 134 mL/min/kg.
As for `Fc1ccc(COC2CCN(Cc3cn4ccccc4n3)CC2)cc1F` [Compound 9b], in data set [1], the “Mouse liver microsome stability” value is “modestly stable” and the CLint scaled was 158 mL/min/kg. In [2], the “Human liver microsome stability” value is reported as “stable” and the CLint scaled was < 20 mL/min/kg. In the data set “In vivo rat cassette PK”, this compound registered a clearance of 116 mL/min/kg.
Turning to `COc1ccc(CN2CCO[C@H](COc3ccccc3)C2)cc1F` [Compound 1, reference compound], in the data set on 6-OHDA mouse model, the “Dyskinesia AIM (abnormal involuntary movement) scores” value is “dose-dependent reduction”. Further, in data set [1], the “Mouse liver microsome stability” value is “highly unstable” and the CLint scaled stood at 2130 mL/min/kg. The “Plasma Protein Binding (%fu) hPPB” value in data set [3] amounted to 3.1 %fu. In addition, the “Major metabolic liability (metabolite ID)” value in “Metabolite ID study” was “N-dealkylation”. Further, in [2], the “Human liver microsome stability” value was “highly unstable”.
For the compound `Fc1cc(COC2CCN(Cc3ncc4ccccn34)CC2)ccc1Cl` [Compound 9e], in [1], the “Mouse liver microsome stability” value was “not as stable” and the CLint scaled is 917 mL/min/kg. Further, in [2], the “Human liver microsome stability” value is listed as “not as stable” and the CLint scaled was 212 mL/min/kg.
`Fc1ccc(COC2CCN(Cc3cc4ccc(Cl)cc4[nH]3)CC2)cc1F` [Compound 9y]: the CLint scaled in data set [1] is 83.2 mL/min/kg; in [2], 23.5 mL/min/kg. In “In vivo rat cassette PK”, this compound showed a C0 of 36.9 ng/mL.
With `Fc1ccc(CO[C@H]2CCCN(Cc3cn4ccccc4n3)C2)cc1F` [Compound 8i], the CLint scaled in data set [1] is 1400 mL/min/kg; in [2], 689 mL/min/kg.
On to `FC(F)(F)c1cccc(COC2CCN(Cc3cn4ccccc4n3)CC2)c1` [Compound 9c], for which the CLint scaled in [1] was 310 mL/min/kg; in data set [2], 44.6 mL/min/kg.
Consider `Cn1ncc2cc(CN3CCC(OCc4ccc(Cl)c(F)c4)CC3)ccc21` [Compound 9v], for which the values for the CLint scaled in data set [1] and in data set [2] were 85.3 mL/min/kg and 42.7 mL/min/kg, respectively.
As to `Fc1cccc(COC2CCN(Cc3cn4ccccc4n3)CC2)c1` [Compound 9a], in [1], the “Mouse liver microsome stability” value was “modestly stable” and the CLint scaled was found to be 380 mL/min/kg. Besides, at hD4R, the “Fold improvement of D4 activity vs 3-O-derivative” value came to 10 fold. For the same compound, in data set [2], the “Human liver microsome stability” value is on record as “stable” and the CLint scaled is < 23.1 mL/min/kg.
With `Fc1ccc(COC2CCN(Cc3ccc4[nH]cnc4c3)CC2)cc1F` [Compound 9n], the figures for the CLint scaled in [1] and in [2] were 93.9 mL/min/kg and < 20 mL/min/kg, respectively. In “In vivo rat cassette PK”, this compound displayed a clearance of 235 mL/min/kg.
For the compound `Cc1nc(CN2CCC(OCc3ccc(Cl)c(F)c3)CC2)c2ccccn12` [Compound 9j], the CLint scaled in data set [1] came out at 140 mL/min/kg; in data set [2], 114 mL/min/kg.
`Cn1ncc2cc(CN3CCC(OCc4cccc(C(F)(F)F)c4)CC3)ccc21` [Compound 9w]: the CLint scaled in data set [1] came out at 85.2 mL/min/kg; in data set [2], 63.3 mL/min/kg.
For `COc1ccc(CN2CCC[C@H](OCc3cccc(F)c3)C2)cc1F` [Compound 8a], the “Selectivity against the other dopamine receptors” value (“Selectivity” for short) in data set [4] is “selective”.
As to `Cc1nc(CN2CCC(OCc3cccc(C(F)(F)F)c3)CC2)c2ccccn12` [Compound 9i], the CLint scaled in [1] was 272 mL/min/kg; in [2], 85.3 mL/min/kg.
Turning to `Fc1cccc(CO[C@H]2CCCN(Cc3ncn4ccccc34)C2)c1` [Compound 8n], the “D4 activity” value at hD4R was “much less active or inactive”.
Turning to `Fc1ccc(CO[C@H]2CCCN(Cc3ncn4ccccc34)C2)cc1F` [Compound 8o], the CLint scaled was 5370 mL/min/kg in data set [1] and 622 mL/min/kg in data set [2].
Consider `Fc1cc(COC2CCN(Cc3ccc4[nH]cnc4c3)CC2)ccc1Cl` [Compound 9l], for which the CLint scaled in [1] was 90.4 mL/min/kg; in [2], 48.3 mL/min/kg. Further, the clearance in the data set “In vivo rat cassette PK” came out at 199 mL/min/kg.
Regarding `FC(F)(F)c1cccc(COC2CCN(Cc3ccc4[nH]cnc4c3)CC2)c1` [Compound 9m], the CLint scaled was determined as 76.4 mL/min/kg in data set [1] and 32.9 mL/min/kg in data set [2].
Regarding `Fc1cccc(COC2CCN(Cc3ncn4ccccc34)CC2)c1` [Compound 9h], in data set [1], the “Mouse liver microsome stability” value was “not as stable” and the CLint scaled was determined as 1260 mL/min/kg. Further, in data set [2], the “Human liver microsome stability” value is listed as “not as stable” and the CLint scaled came to 340 mL/min/kg.
With `COc1ccc(CN2CCC[C@@H](OCc3ccc(F)c(C)c3)C2)cc1F` [Compound 8d], the “Fold less active, (R)-enantiomer vs (S)-enantiomer at D4” value at hD4R is given as 15 fold.
In the case of `Cn1ncc2cc(CN3CCC(OCc4ccc(F)c(F)c4)CC3)ccc21` [Compound 9u], the CLint scaled in data set [1] is 104 mL/min/kg. The compound further registered a clearance in “In vivo rat cassette PK” of 140 mL/min/kg.
With `Cc1cc(NC(=O)CN2CCC(OCc3ccc(F)c(F)c3)CC2)ccc1F` [Compound 11d], in data set [1], the “Mouse liver microsome stability” value is reported as “moderately stable” and the CLint scaled was determined as 306 mL/min/kg. Moreover, the “Mouse plasma stability” value in “Mouse plasma stability” is reported as “not stable”. Besides, the “Plasma stability (footnote symbol in mPPB column)” value in the data set “Mouse plasma stability” (mouse plasma) was “c”. Also, the “Selectivity” value in [4] is “selective for D4”. Also, in data set [2], the “Human liver microsome stability” value is “moderately stable” and the CLint scaled was 49.5 mL/min/kg.
For `Cc1cccc(CO[C@H]2CCCN(Cc3ncc4ccccn34)C2)n1` [Compound 8r], the “D4 activity” value at hD4R was “much less active or inactive”.
With `FC(F)(F)Oc1cccc(CO[C@H]2CCCN(Cc3ncc4ccccn34)C2)c1` [Compound 8q], on hD4R, the “D4 activity” value was “much less active or inactive”.
In data set [1], `Cc1c(Cl)cccc1NC(=O)CN1CCC(OCc2ccc(F)c(F)c2)CC1` [Compound 11a] showed a CLint scaled of 287 mL/min/kg. For the same compound, the “Selectivity” value in data set [4] is reported as “selective for D4”. The compound also returned a CLint scaled in data set [2] of 145 mL/min/kg. In the data set “In vivo rat cassette PK”, this compound had a C0 of 91 ng/mL and a clearance of 22 mL/min/kg.
